System: monocyte-depleted PBMCs
Assay: IL-1β secretion assay
Assay type: cell-based, human
Settings: MD-PBMCs
Outline: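 NK cells, MD-PBMCs, PBMCs or granulocytes (1.5 million/mL) or PBMC+granulocytes (0.75 million/mL each), per donor, exposed 24 h, 48 h or 6 days to 0.05–5 μM test compound diluted from DMSO stock, with DMSO controls. Supernatants kept at −70 °C. IL-1β by sandwich ELISA: HRP detection antibody, acid-stopped substrate, A450 against standards. Detection limit 3 pg/mL; triplicates; ANOVA then t test versus control, p<0.05.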

Compound: CCC[CH2][Sn][CH2]CCC [DBT, Dibutyltin]
- fold increase in IL-1β secretion (donor F142, 24 h, 50 nM DBT): 1.5 fold
- Interleukin 1 beta secreted (donor F142, 24 h, 0.1 μM DBT): 12495 ± 3130 pg/mL
- fold increase in IL-1β secretion (donor F142, 24 h, 100 nM DBT): 1.6 fold
- Interleukin 1 beta secreted (donor F142, 24 h, 0.25 μM DBT): 4456 ± 561 pg/mL
- Interleukin 1 beta secreted (donor F142, 24 h, 0.5 μM DBT): 2637 ± 1438 pg/mL
- Interleukin 1 beta secreted (donor F142, 24 h, 1 μM DBT): 77 ± 24 pg/mL
- Interleukin 1 beta secreted (donor F142, 48 h, 0.05 μM DBT): 14932 ± 420 pg/mL
- Interleukin 1 beta secreted (donor F142, 48 h, 0.1 μM DBT): 15275 ± 650 pg/mL
- Interleukin 1 beta secreted (donor F142, 48 h, 0.25 μM DBT): 6455 ± 123 pg/mL
- Interleukin 1 beta secreted (donor F142, 48 h, 0.5 μM DBT): 2604 ± 133 pg/mL
- Interleukin 1 beta secreted (donor F142, 48 h, 1 μM DBT): 851 ± 54 pg/mL
- Interleukin 1 beta secreted (donor F142, 48 h, 2.5 μM DBT): 6 ± 27 pg/mL
- Interleukin 1 beta secreted (donor F142, 6 day, 0.05 μM DBT): 2303 ± 313 pg/mL
- Interleukin 1 beta secreted (donor F142, 6 day, 0.1 μM DBT): 1606 ± 808 pg/mL
- Interleukin 1 beta secreted (donor F142, 6 day, 0.25 μM DBT): 560 ± 127 pg/mL
- Interleukin 1 beta secreted (donor F142, 6 day, 0.5 μM DBT): 270 ± 197 pg/mL
- Interleukin 1 beta secreted (donor F142, 6 day, 1 μM DBT): 90 ± 100 pg/mL
- Interleukin 1 beta secreted (donor F145, 24 h, 0.05 μM DBT): 3333 ± 164 pg/mL
- fold increase in IL-1β secretion (donor F145, 24 h, 50 nM DBT): 1.5 fold
- Interleukin 1 beta secreted (donor F145, 24 h, 0.1 μM DBT): 2390 ± 497 pg/mL
- fold increase in IL-1β secretion (donor F145, 24 h, 100 nM DBT): no increase
- Interleukin 1 beta secreted (donor F145, 24 h, 0.25 μM DBT): 700 ± 8 pg/mL
- Interleukin 1 beta secreted (donor F145, 24 h, 0.5 μM DBT): 47 ± 59 pg/mL
- Interleukin 1 beta secreted (donor F145, 48 h, 0.05 μM DBT): 780 ± 323 pg/mL
- Interleukin 1 beta secreted (donor F145, 48 h, 0.1 μM DBT): 2232 ± 1035 pg/mL
- Interleukin 1 beta secreted (donor F145, 48 h, 0.25 μM DBT): 337 ± 347 pg/mL
- Interleukin 1 beta secreted (donor F145, 6 day, 0.05 μM DBT): 983 ± 248 pg/mL
- Interleukin 1 beta secreted (donor F145, 6 day, 0.1 μM DBT): 987 ± 577 pg/mL
- Interleukin 1 beta secreted (donor F145, 6 day, 0.25 μM DBT): 535 ± 16 pg/mL
- Interleukin 1 beta secreted (donor F145, 6 day, 0.5 μM DBT): 147 ± 55 pg/mL
- Interleukin 1 beta secreted (donor F152, 24 h, 0.05 μM DBT): 721 ± 36 pg/mL
- Interleukin 1 beta secreted (donor F152, 24 h, 0.1 μM DBT): 516 ± 26 pg/mL
- Interleukin 1 beta secreted (donor F152, 24 h, 0.25 μM DBT): 406 ± 29 pg/mL
- Interleukin 1 beta secreted (donor F152, 24 h, 0.5 μM DBT): 340 ± 57 pg/mL
- Interleukin 1 beta secreted (donor F152, 24 h, 1 μM DBT): 224 ± 9 pg/mL
- Interleukin 1 beta secreted (donor F152, 24 h, 2.5 μM DBT): 83 ± 22 pg/mL
- Interleukin 1 beta secreted (donor F152, 24 h, 5 μM DBT): 19 ± 12 pg/mL
- Interleukin 1 beta secreted (donor F152, 48 h, 0.05 μM DBT): 563 ± 54 pg/mL
- Interleukin 1 beta secreted (donor F152, 48 h, 0.1 μM DBT): 495 ± 72 pg/mL
- Interleukin 1 beta secreted (donor F152, 48 h, 0.25 μM DBT): 607 ± 71 pg/mL
- Interleukin 1 beta secreted (donor F152, 48 h, 0.5 μM DBT): 703 ± 34 pg/mL
- Interleukin 1 beta secreted (donor F152, 48 h, 1 μM DBT): 296 ± 56 pg/mL
- Interleukin 1 beta secreted (donor F152, 48 h, 2.5 μM DBT): 35 ± 38 pg/mL
- Interleukin 1 beta secreted (donor F152, 48 h, 5 μM DBT): 86 ± 37 pg/mL
- Interleukin 1 beta secreted (donor F152, 6 day, 0.05 μM DBT): 81 ± 21 pg/mL
- Interleukin 1 beta secreted (donor F152, 6 day, 0.1 μM DBT): 71 ± 6 pg/mL
- Interleukin 1 beta secreted (donor F152, 6 day, 0.25 μM DBT): 118 ± 11 pg/mL
- Interleukin 1 beta secreted (donor F152, 6 day, 0.5 μM DBT): 161 ± 62 pg/mL
- Interleukin 1 beta secreted (donor F152, 6 day, 1 μM DBT): 41 ± 7 pg/mL
- Interleukin 1 beta secreted (donor F152, 6 day, 2.5 μM DBT): 20 ± 18 pg/mL
- Interleukin 1 beta secreted (donor F152, 6 day, 5 μM DBT): 14 ± 1 pg/mL
- Interleukin 1 beta secreted (donor F163, 24 h, 0.05 μM DBT): 613 ± 57 pg/mL
- Interleukin 1 beta secreted (donor F163, 24 h, 0.1 μM DBT): 370 ± 13 pg/mL
- Interleukin 1 beta secreted (donor F163, 24 h, 0.25 μM DBT): 309 ± 15 pg/mL
- Interleukin 1 beta secreted (donor F163, 24 h, 0.5 μM DBT): 310 ± 16 pg/mL
- Interleukin 1 beta secreted (donor F163, 24 h, 1 μM DBT): 130 ± 5 pg/mL
- Interleukin 1 beta secreted (donor F163, 24 h, 2.5 μM DBT): 70 ± 25 pg/mL
- Interleukin 1 beta secreted (donor F163, 24 h, 5 μM DBT): 86 ± 44 pg/mL
- Interleukin 1 beta secreted (donor F163, 48 h, 0.05 μM DBT): 607 ± 86 pg/mL
- Interleukin 1 beta secreted (donor F163, 48 h, 0.1 μM DBT): 342 ± 34 pg/mL
- Interleukin 1 beta secreted (donor F163, 48 h, 0.25 μM DBT): 547 ± 68 pg/mL
- Interleukin 1 beta secreted (donor F163, 48 h, 0.5 μM DBT): 677 ± 378 pg/mL
- Interleukin 1 beta secreted (donor F163, 48 h, 1 μM DBT): 701 ± 111 pg/mL
- Interleukin 1 beta secreted (donor F163, 6 day, 0.05 μM DBT): 715 ± 87 pg/mL
- Interleukin 1 beta secreted (donor F163, 6 day, 0.1 μM DBT): 497 ± 75 pg/mL
- Interleukin 1 beta secreted (donor F163, 6 day, 0.25 μM DBT): 305 ± 36 pg/mL
- Interleukin 1 beta secreted (donor F163, 6 day, 0.5 μM DBT): 664 ± 70 pg/mL
- Interleukin 1 beta secreted (donor F163, 6 day, 1 μM DBT): 175 ± 3 pg/mL
- Interleukin 1 beta secreted (donor F166, 24 h, 0.05 μM DBT): 6772 ± 386 pg/mL
- fold increase in IL-1β secretion (donor F166, 24 h, 0.05 μM DBT): 3.0 fold
- Interleukin 1 beta secreted (donor F166, 24 h, 0.1 μM DBT): 5569 ± 527 pg/mL
- Interleukin 1 beta secreted (donor F166, 24 h, 0.25 μM DBT): 2788 ± 126 pg/mL
- Interleukin 1 beta secreted (donor F166, 24 h, 0.5 μM DBT): 158 ± 43 pg/mL
- Interleukin 1 beta secreted (donor F166, 48 h, 0.05 μM DBT): 14662 ± 1044 pg/mL
- Interleukin 1 beta secreted (donor F166, 48 h, 0.1 μM DBT): 12941 ± 423 pg/mL
- Interleukin 1 beta secreted (donor F166, 48 h, 0.25 μM DBT): 5307 ± 349 pg/mL
- Interleukin 1 beta secreted (donor F166, 48 h, 0.5 μM DBT): 924 ± 101 pg/mL
- Interleukin 1 beta secreted (donor F166, 48 h, 1 μM DBT): 1075 ± 230 pg/mL
- Interleukin 1 beta secreted (donor F166, 48 h, 2.5 μM DBT): 1981 ± 3260 pg/mL
- Interleukin 1 beta secreted (donor F166, 6 day, 0.05 μM DBT): 6655 ± 930 pg/mL
- Interleukin 1 beta secreted (donor F166, 6 day, 0.1 μM DBT): 4959 ± 11 pg/mL
- Interleukin 1 beta secreted (donor F166, 6 day, 0.25 μM DBT): 2424 ± 95 pg/mL
- Interleukin 1 beta secreted (donor F166, 6 day, 0.5 μM DBT): 2118 ± 698 pg/mL
- fold increase in IL-1β secretion (third common donor (F152), 24 h, 50 nM DBT): 2.1 fold
- fold increase in IL-1β secretion (third common donor (F152), 24 h, 100 nM DBT): 1.4 fold

Reference: PMC5114172 (Journal of applied toxicology : JAT, 2016)
